# In article PMC5548007 (European journal of medicinal chemistry, 2017):
# Where two headings read alike, the source gives them in different places.
# Legend:
# PC-3 cells [1] = assay: Cell cycle analysis by flow cytometry with propidium iodide staining; format: cell-based, human; settings: for Cell cycle phase of arrest: PC-3, 28 at 5 μM, 46 at 4 μM
# Procedure, shortened: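 PC-3 cells were seeded at 200,000/well and allowed to attach for 3 h. They were treated with test compound at 4 or 5 μM, or DMSO vehicle, at 37 °C and harvested at 16 or 24 h, including floating cells. Cells were fixed in cold 80% ethanol for 30 min at 4 °C and RNase-treated for 30 min at 37 °C. Staining used propidium iodide (50 μg/mL stock) for 30 min, and DNA content was read by flow cytometry within 0.5–1 h.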
# rats = assay: Acute in vivo toxicity in rats; settings: oral 10 mg/kg
# Procedure, shortened: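 Male Sprague-Dawley rats (250–300 g), n = 4, dosed once by oral gavage at 10 mg/kg in 5% DMSO / 40% PEG 400 / 55% saline. Dosing was part of a pharmacokinetic study, with tail-vein blood drawn at 1, 3, 6 and 24 h. Time to death after oral dosing was recorded in hours.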
# [2] = Oral pharmacokinetic study in Sprague-Dawley rats; format: in vivo, rat; settings: single oral dose 10 mg/kg
# Procedure, shortened: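 Male Sprague-Dawley rats (250–300 g, n = 4) received a single 10 mg/kg oral gavage in 5% DMSO/40% PEG 400/55% saline. Tail-vein blood was taken into EDTA at 1, 3, 6 and 24 h, and plasma was stored at −80 °C. Plasma was extracted with chloroform/methanol (2:1) using a 13C2,15N-tamoxifen internal standard. Quantitation was by UPLC–triple-quadrupole MS/MS with a water/acetonitrile 0.05% formic acid gradient.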
# [3] = Metabolic profiling by liver microsome incubation; format: in vitro ADME, human; settings: 37 °C, 60 min, NADPH; mono-hydroxylation products by HRMS
# Procedure, shortened: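 Pooled human liver microsomes in potassium phosphate buffer (pH 7.4) with NADPH solutions A and B were preincubated for 5 min at 37 °C. Test compound was added from a 10 mM stock and incubated for 60 min at 37 °C. Methanol stopped the reaction, and samples were centrifuged at 10,000 × g for 4 min at 4 °C. Supernatant was analysed by UHPLC with high-resolution mass spectrometry.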
# [4] = test system: three human prostate cancer cell lines; assay: Anti-proliferative potency across three prostate cancer cell lines; format: cell-based; settings: read-out: IC50 range in three prostate cancer cell lines
# Procedure, shortened: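 Human prostate cancer cells were grown at 37 °C in 5% CO2: PC-3 and LNCaP in RPMI-1640, DU-145 in EMEM, each with 10% FBS and 1% penicillin/streptomycin. Cells were seeded at 3,200/well and exposed to test compound for 3 days, with DMSO as vehicle control. WST-1 reagent was added for 3 h at 37 °C and absorbance read at 430 nm. IC50 came from linear inhibition over ≥5 doses, averaged over triplicates.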
# PC-3 cells [5] = assay: WST-1 cell proliferation assay, PC-3; format: cell-based; settings: Homo sapiens, PC-3, 72 h, read-out: IC50 PC-3
# Procedure, shortened: (§1)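 PC-3 and LNCaP cells grown in RPMI-1640, DU145 in EMEM, each with 10% FBS and 1% penicillin/streptomycin at 37 °C, 5% CO2. Cells seeded at 3,200/well, then exposed 3 days to at least five doses of test compound, with DMSO as vehicle control. WST-1 reagent added for 3 h at 37 °C, absorbance read at 430 nm. IC50 taken from linear inhibition plot; mean ± SD of triplicates.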
# PC-3 cells [6] = settings: cited from earlier work
# [7] = mice, single oral dose 1 mg/kg; cited from earlier work
# LNCaP cells = assay: WST-1 cell proliferation assay, LNCaP; format: cell-based; settings: Homo sapiens, 72 h, read-out: IC50 LNCaP
# Procedure, shortened: as §1
# DU145 cells = assay: WST-1 cell proliferation assay, DU145; format: cell-based; settings: Homo sapiens, DU-145, 72 h, read-out: IC50 DU145
# Procedure, shortened: as §1
compound,measurement,setting,value
"CCC(C)n1ccnc1/C=C/C(=O)/C=C/c1sc(C)nc1C(F)(F)F (stereo not drawn) [Compd 28, (1E,4E)-1-(1-(sec-Butyl)-1H-imidazol-2-yl)-5-(2-methyl-4-(trifluoromethyl)thiazol-5-yl)penta-1,4-dien-3-one]","Lower cell population at G2 phase vs control, 16 h","PC-3 cells [1]; 5 μM, 16 h",10%
same,"Higher cell population at G0/G1 phase vs control, 24 h","PC-3 cells [1]; 5 μM, 24 h",4%
same,"Lower cell population at G2 phase vs control, 24 h","PC-3 cells [1]; 5 μM, 24 h",3%
same,Cell cycle phase of arrest,PC-3 cells [1],cell cycle arrest at the G0/G1 phase
same,Acute in vivo toxicity (tolerability),rats,without observed toxicity
same,Peak plasma concentration in molar units,[2],5.27 µM
same,Major metabolic products detected after microsomal incubation,[3],three major metabolic products
"CCCn1ccnc1/C=C/C(=O)/C=C/c1nc2ccccc2n1CCC [Compd 46, (1E,4E)-1-(1-Propyl-1H-benzo[d]imidazole-2-yl)-5-(1-propyl-1H-imidazole-2-yl)penta-1,4-dien-3-one]",Cell cycle phase of arrest,PC-3 cells [1],cell cycle arrest at the G0/G1 phase
same,Time to death after oral dosing,rats,about 48 hours
"CCn1c(/C=C/C(=O)/C=C/c2sc(C)nc2C(F)(F)F)nc2ccccc21 [Compd 49, (1E,4E)-1-(1-Ethyl-1H-benzo[d]imidazol-2-yl)-5-(2-methyl-4-(trifluoromethyl)thiazol-5-yl)penta-1,4-dien-3-one]",Acute in vivo toxicity (tolerability),rats,without observed toxicity
same,Major metabolic products detected after microsomal incubation,[3],two major metabolic products
"CC(C)n1c(/C=C/C(=O)/C=C/c2ccccn2)nc2ccccc21 [Compd 58, (1E,4E)-1-(1-Isopropyl-1H-benzo[d]imidazol-2-yl)-5-(pyridin-2-yl)penta-1,4-dien-3-one]",IC50,[4],0.03 to 0.12 µM
same,Time to death after oral dosing,rats,~72 h
COc1cc(/C=C/C(=O)CC(=O)/C=C/c2ccc(O)c(OC)c2)ccc1O [Curcumin],IC50,PC-3 cells [5],25.4 ± 2.15 µM
same,Cell cycle phase of arrest,PC-3 cells [6],G1/S phase
same,Area under curve (AUC),[7],2.85 ng·h/mL
same,IC50,LNCaP cells,13.6 ± 2.69 µM
same,IC50,DU145 cells,26.2 ± 0.65 µM
